Results reported in ChEMBL document CHEMBL2029304, “Synthesis and SAR of tetrahydroisoquinolines as Rev-erbα agonists” (Bioorg Med Chem Lett, 2012).

Experiments:
[1] = target: T1, Nuclear receptor subfamily 1 group D member 1 (Homo sapiens) (UniProt P20393); assay: Agonist activity at Rev-erbalpha assessed as repression of transcription at 10 uM by luciferase-reporter gene assay relative to control; format: functional
T1 sequence (whole entry): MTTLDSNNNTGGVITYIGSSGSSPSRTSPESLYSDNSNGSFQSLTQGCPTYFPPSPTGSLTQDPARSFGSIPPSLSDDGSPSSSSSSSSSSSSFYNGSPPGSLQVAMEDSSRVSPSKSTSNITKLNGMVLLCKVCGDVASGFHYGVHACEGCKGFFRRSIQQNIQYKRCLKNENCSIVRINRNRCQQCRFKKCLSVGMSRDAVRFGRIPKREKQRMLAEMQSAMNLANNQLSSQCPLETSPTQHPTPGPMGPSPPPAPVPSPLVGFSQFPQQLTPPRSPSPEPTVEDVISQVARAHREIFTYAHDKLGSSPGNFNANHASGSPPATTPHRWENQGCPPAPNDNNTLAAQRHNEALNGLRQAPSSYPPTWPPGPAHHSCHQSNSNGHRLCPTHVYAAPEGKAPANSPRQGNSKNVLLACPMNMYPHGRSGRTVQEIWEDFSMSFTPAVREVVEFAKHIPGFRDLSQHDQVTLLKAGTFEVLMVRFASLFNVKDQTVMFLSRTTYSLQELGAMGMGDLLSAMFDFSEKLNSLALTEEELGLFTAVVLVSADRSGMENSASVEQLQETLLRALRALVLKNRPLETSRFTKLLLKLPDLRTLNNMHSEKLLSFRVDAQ
Procedure, shortened: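 Cells co-transfected with a full-length Rev-erbα expression plasmid and a luciferase reporter driven by the Bmal1 promoter. Compounds were screened at 1 μM and 10 μM for repression of Bmal1-driven transcription. The value is the fold change in luciferase signal relative to the DMSO control at 10 μM compound, where 1.0 means no repression.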

[2] = target: T2, Nuclear receptor subfamily 1 group D member 1 (Homo sapiens, UniProt P20393); assay: Agonist activity at Rev-erbalpha assessed as repression of transcription by luciferase-reporter gene assay; format: functional
T2 sequence (P20393 whole entry): T1 sequence (whole entry)
Procedure, shortened: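 Cells co-transfected with a full-length Rev-erbα expression plasmid and a luciferase reporter driven by the Bmal1 promoter; repression of Bmal1 transcription read by luciferase. Compounds first tested at 1 μM and 10 μM, value given as fold change versus DMSO control at 10 μM (1.0 = no repression). Active compounds then titrated in an eleven-point dose response to give EC50.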

Rattus norvegicus [3] = assay: Volume of distribution in Sprague-Dawley rat at 1 mg/kg, iv and 2 mg/kg, po by LC-MS/MS analysis; format: ADME, organism-based; conditions: in vivo
Procedure, shortened: (§1)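 Male/female unspecified Sprague-Dawley rats, n = 3; single 1 mg/kg i.v. dose and 2 mg/kg oral gavage dose. Blood sampled at 5, 15, 30 min, 1, 2, 4, 6, 8 h into EDTA tubes, plasma by centrifugation, proteins precipitated with acetonitrile, drug measured by LC-MS/MS. Noncompartmental analysis gave t1/2, clearance, Vd, AUC, Cmax and oral bioavailability.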

Brain = assay: Brain penetration in C57Bl6 mouse at 10 mg/kg, ip after 2 hrs by LC-MS/MS analysis; format: ADME, organism-based; design: dose 10 mg/kg, route intraperitoneal; conditions: in vivo
Procedure, shortened: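 C57Bl6 mice (n = 3), single 10 mg/kg intraperitoneal dose; blood and brain collected at 2 h, plasma frozen at −80°C. Plasma and brain mixed with acetonitrile (1:5 v:v or w:v), brain probe-sonicated, drug measured by LC-MS/MS against plasma or blank-brain-matrix standards; brain penetration as brain/plasma level percentage.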

[4] = target: T2, Nuclear receptor subfamily 1 group D member 1; assay: Agonist activity at Rev-erbalpha assessed as NCoR recruitment by FRET assay; format: functional
[5] = Half life in Sprague-Dawley rat at 1 mg/kg, iv and 2 mg/kg, po by LC-MS/MS analysis; format: ADME, organism-based; conditions: in vivo; procedure, shortened: as §1
Rattus norvegicus [6] = assay: Oral bioavailability in Sprague-Dawley rat at 2 mg/kg by LC-MS/MS analysis; format: ADME, organism-based; conditions: in vivo; procedure, shortened: as §1

Row | Compound | fold change (FC) [1] | EC50 [2] | further results
1 | O=C(c1cccc2ccccc12)N1Cc2ccccc2CC1COc1ccccc1 (stereo unspecified) | 0.37 | 0.84 µM | –
2 | CCOC(=O)C1Cc2ccccc2CN1Cc1ccc(C(=O)O)s1 (stereo unspecified) | 1 | – | –
3 | CCOC(=O)C1Cc2ccccc2CN1C(=O)Nc1ccccc1 (stereo unspecified) | 1.5 | – | –
4 | O=C(NCc1ccccc1)C1Cc2ccccc2CN1C(=O)c1cccc2ccccc12 (stereo unspecified) | 0.55 | > 3 µM | –
5 | O=C(c1cccc2ccccc12)N1Cc2ccccc2CC1CNS(=O)(=O)c1ccccc1 (stereo unspecified) | 0.4 | – | –
6 | CCOC(=O)C1Cc2ccccc2CN1S(=O)(=O)c1cccc(Br)c1 (stereo unspecified) | 0.75 | – | –
7 | CCOC(=O)C1Cc2ccccc2CN1Cc1nc2ccccc2s1 (stereo unspecified) | 0.95 | – | –
8 | CCOC(=O)C1Cc2ccccc2CN1Cc1ccc(C(F)(F)F)nc1 (stereo unspecified) | 1 | – | –
9 | CC(=O)OCC1Cc2ccccc2CN1C(=O)c1cccc2ccccc12 (stereo unspecified) | 0.65 | – | –
10 | CC(C)(C)OC(=O)CN(Cc1ccc(Cl)cc1)Cc1ccc([N+](=O)[O-])s1 [GSK-4112] | 0.82 | 2.3 µM | Vd (Rattus norvegicus [3]): 9.9 L/kg; Drug uptake (Brain): 140%; EC50 [4]: 0.4 µM; half-life [5]: 0.4 h; F (Rattus norvegicus [6]): 0%
11 | CN(C)c1cccc(OCC2Cc3ccccc3CN2C(=O)c2cccc3ccccc23)c1 (stereo unspecified) | 0.3 | 0.78 µM | –
12 | O=C(c1cccc2ccccc12)N1Cc2ccccc2CC1COCc1ccccc1 (stereo unspecified) | 0.41 | 0.65 µM | Vd (Rattus norvegicus [3]): 3.8 L/kg; half-life [5]: 1.9 h; F (Rattus norvegicus [6]): 0%
13 | CCOC(=O)C1Cc2ccccc2CN1C(=O)c1ccccc1 (stereo unspecified) | 0.97 | – | –
14 | CCOC(=O)C1Cc2ccccc2CN1C(=O)Nc1cccc2ccccc12 (stereo unspecified) | 1 | – | –
15 | CCOC(=O)C1Cc2ccccc2CN1C(=O)C1CCCc2ccccc21 (stereo unspecified) | 0.73 | – | –
16 | CCOC(=O)C1Cc2ccccc2CN1Cc1cccc2ccccc12 (stereo unspecified) | 1 | – | –
17 | CCOC(=O)C1Cc2ccccc2CN1C(=O)c1ccccc1Cl (stereo unspecified) | 0.78 | – | –
18 | CCOC(=O)C1Cc2ccccc2CN1S(=O)(=O)c1ccc(C)cc1 (stereo unspecified) | 0.51 | 1.1 µM | –
19 | CCCOc1ccc(OCC2Cc3ccccc3CN2C(=O)c2cccc3ccccc23)cc1 (stereo unspecified) | 0.45 | 0.077 µM | –
20 | O=C(c1cccc2ccccc12)N1Cc2ccccc2CC1COc1cccc2ccccc12 (stereo unspecified) | 0.41 | 1.2 µM | –
21 | CCOC(=O)C1Cc2ccccc2CN1S(=O)(=O)c1cccc2ccccc12 (stereo unspecified) | 0.5 | 1.7 µM | –
22 | NCC1Cc2ccccc2CN1C(=O)c1cccc2ccccc12 (stereo unspecified) | 0.74 | – | –
23 | CCOC(=O)C1Cc2ccccc2CN1Cc1ccc([N+](=O)[O-])o1 (stereo unspecified) | 0.9 | – | –
24 | CCOC(=O)C1Cc2ccccc2CN1C(=O)Oc1ccccc1 (stereo unspecified) | 1 | – | –
25 | O=C(NCC1Cc2ccccc2CN1C(=O)c1cccc2ccccc12)OCc1ccccc1 (stereo unspecified) | 0.53 | – | –
26 | COc1ccccc1OCC1Cc2ccccc2CN1C(=O)c1cccc2ccccc12 (stereo unspecified) | 0.4 | 2 µM | –

Row | Compound | fold change (FC) [1] | EC50 [2] | further results
27 | O=C(c1cccc2ccccc12)N1Cc2ccccc2CC1CNCc1ccccc1 (stereo unspecified) | 0.43 | > 3 µM | Vd (Rattus norvegicus [3]): 3.8 L/kg; half-life [5]: 1.7 h; F (Rattus norvegicus [6]): 0%
28 | CC(C)(C)Oc1ccc(OCC2Cc3ccccc3CN2C(=O)c2cccc3ccccc23)cc1 (stereo unspecified) | 0.5 | 0.14 µM | –
29 | O=C(c1cccc2ccccc12)N1Cc2ccccc2CC1CO (stereo unspecified) | 0.71 | – | –
30 | CCOC(=O)C1Cc2ccccc2CN1C(=O)c1cccc2c1CCCC2 (stereo unspecified) | 0.53 | 2.1 µM | –
31 | CCOC(=O)C1Cc2ccccc2CN1C(=O)Oc1cccc(C(F)(F)F)c1 (stereo unspecified) | 1 | – | –
32 | O=C(c1cccc2ccccc12)N1Cc2ccccc2CC1COc1ccc(F)cc1 (stereo unspecified) | 0.43 | 0.8 µM | –
33 | O=C(c1cccc2ccccc12)N1Cc2ccccc2CC1COc1ccc(F)cc1F (stereo unspecified) | 0.45 | 0.71 µM | –
34 | O=C(O)C1Cc2ccccc2CN1C(=O)c1cccc2ccccc12 (stereo unspecified) | 0.67 | – | –
35 | CCOC(=O)C1Cc2ccccc2CN1C(=O)c1ccno1 (stereo unspecified) | 1 | – | –
36 | CCOC(=O)C1Cc2ccccc2CN1C(=O)c1cccc(Br)c1 (stereo unspecified) | 0.97 | – | –
37 | CCOC(=O)C1Cc2ccccc2CN1C(=O)c1cccc2oc(C)cc12 (stereo unspecified) | 0.51 | > 3 µM | –
38 | O=C(c1cccc2ccccc12)N1Cc2ccccc2CC1COc1ccc(OC(F)(F)F)cc1 (stereo unspecified) | 0.4 | 0.6 µM | –
39 | CCOC(=O)C1Cc2ccccc2CN1C(=O)Oc1ccc(Cl)cc1 (stereo unspecified) | 1.3 | – | –
40 | O=C(c1cccc2ccccc12)N1Cc2ccccc2CC1COc1ccc(-c2ccccc2)cc1 (stereo unspecified) | 0.4 | 0.65 µM | –
41 | CCOC(=O)C1Cc2ccccc2CN1Cc1ccc([N+](=O)[O-])s1 (stereo unspecified) | 0.78 | – | –
42 | NC(=O)C1Cc2ccccc2CN1C(=O)c1cccc2ccccc12 (stereo unspecified) | 0.61 | – | –
43 | O=C(c1cccc2ccccc12)N1Cc2ccccc2CC1COc1ccc(-n2cncn2)cc1 (stereo unspecified) | 0.35 | 0.12 µM | –
44 | CCOC(=O)C1Cc2ccccc2CN1C(=O)c1cccc2cccnc12 (stereo unspecified) | 0.64 | – | –
45 | COc1ccc(OCC2Cc3ccccc3CN2C(=O)c2cccc3ccccc23)cc1OC (stereo unspecified) | 0.55 | 0.33 µM | –
46 | O=C(Nc1ccccc1)C1Cc2ccccc2CN1C(=O)c1cccc2ccccc12 (stereo unspecified) | 0.59 | – | –
47 | COc1ccc(OCC2Cc3ccccc3CN2C(=O)c2cccc3ccccc23)cc1 (stereo unspecified) | 0.38 | 0.12 µM | –
48 | CCOC(=O)C1Cc2ccccc2CN1C(=O)c1cccc2ccccc12 (stereo unspecified) | 0.41 | 2.5 µM | –
49 | CCOc1ccc(OCC2Cc3ccccc3CN2C(=O)c2cccc3ccccc23)cc1 (stereo unspecified) | 0.35 | 0.097 µM | –
50 | CCOC(=O)C1Cc2ccccc2CN1C(=O)C1COc2ccccc2O1 (stereo unspecified) | 0.81 | – | –
51 | COc1cccc(OCC2Cc3ccccc3CN2C(=O)c2cccc3ccccc23)c1 (stereo unspecified) | 0.45 | 0.62 µM | –
